The values below come from ChEMBL document CHEMBL1153805, “Phenylethanoid glycosides from Lantana fucata with in vitro anti-inflammatory activity” (J Nat Prod, 2009).

The nature of data set [1]: Antiproliferative activity against mouse J774A1 cells assessed as cell viability at 1 ug/ml after 72 hrs by MTT assay relative to LPS. The class given is cell-based, J774.A1. In short, it runs like this: (§1)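 J774A.1 cells (3.5 × 10⁴/well) adhered 2 h at 37 °C, 5% CO₂. Medium was renewed, then serial dilutions of compound were added for 72 h. MTT was added for a further 3 h, formazan was dissolved in 50% DMF/20% SDS (pH 4.5), and OD was read at 620 nm. % dead cells = 100 − (OD treated/OD control) × 100. A cell-free control tested for MTT interference.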
In general terms: Formazan colour is commonly taken as a measure of viable cells.

Data set [2] relates to J774.A1. Kind of data set: Antiinflammatory activity in mouse J774A1 cells assessed as inhibition of LPS-induced NO release at 1 ug/ml after 24 hrs treated 1 hr before LPS challenge relative to LPS. The format is functional. A digest of the protocol: (§2)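 J774A.1 cells (5.0 × 10⁴/well) adhered 2 h at 37 °C, 5% CO₂. Compounds added 1 h before and simultaneously with E. coli LPS (6 × 10³ U/mL) to induce iNOS. Nitrite accumulated in medium was measured 24 h after LPS with Griess reagent against a sodium nitrite standard curve made in culture medium. Expressed as % inhibition versus LPS-only cells. L-NAME (1 µM) was the reference.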

In data set [3] the test system is J774.A1. Briefly: Antiinflammatory activity in mouse J774A1 cells assessed as inhibition of LPS-induced NO release at 10 ug/ml after 24 hrs treated 1 hr before LPS challenge relative to LPS. The class given is functional. A digest of the protocol:
as §2

The nature of data set [4]: Antiproliferative activity against mouse J774A1 cells assessed as cell viability at 10 ug/ml after 72 hrs by MTT assay relative to LPS. The format is cell-based, J774.A1. A digest of the protocol:
as §1

Data set [5] has as its system J774.A1. Briefly: Antiinflammatory activity in mouse J774A1 cells assessed as inhibition of LPS-induced NO release at 100 ug/ml after 24 hrs treated 1 hr before LPS challenge relative to LPS. The class given is functional. In short, it runs like this:
as §2

Data set [6] can be described thus: Antiproliferative activity against mouse J774A1 cells assessed as cell viability at 100 ug/ml after 72 hrs by MTT assay relative to LPS. The class given is cell-based, J774.A1. A digest of the protocol:
as §1

The test system of data set [7] is J774.A1. Briefly: Antiinflammatory activity in mouse J774A1 cells assessed as inhibition of LPS-induced NO release at 1 uM after 24 hrs treated 1 hr before LPS challenge relative to LPS. The class given is functional. In short, it runs like this: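 J774A.1 murine macrophages plated at 5.0 × 10⁴ cells/well, adhered 2 h at 37 °C in 5% CO₂. Compounds (1-100 µg/mL) added 1 h before and simultaneously with E. coli LPS (6 × 10³ U/mL) to induce iNOS. After 24 h, nitrite in medium measured by Griess reagent against a sodium nitrite standard curve made in culture medium. Expressed as % inhibition versus LPS alone.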

Usually viability stands for a per cent measure of how many cells are alive, often set against a control. What is called inhibition is the relative decrease from the control value, in per cent.

Regarding `O=C(/C=C/c1ccc(O)c(O)c1)O[C@H]1[C@H](O)[C@@H](O[C@@H]2OC[C@](O)(CO)[C@H]2O)[C@H](OCCc2ccc(O)c(O)c2)O[C@@H]1CO` [FUCATOSIDE A], in data set [1], the viability at 72 h, 1 ug/ml was found to be 97.3%. Further, the inhibition at 1 µg/mL with J774.A1 [2] is 13.3%. For the same compound, the inhibition at 10 µg/mL with J774.A1 [3] worked out at 11.2%. For the same compound, in data set [4], the viability at 72 h, 10 ug/ml is 95.9%. Besides, the inhibition at 100 µg/mL in the data set on J774.A1 [5] stood at 52.5%. Further, the viability at 72 h, 100 ug/ml in data set [6] was found to be 95%.

In the case of `O=C(/C=C/c1ccc(O)c(O)c1)O[C@H]1[C@H](O[C@@H]2OC[C@](O)(CO)[C@H]2O)[C@@H](O[C@@H]2OC[C@@H](O)[C@H](O)[C@H]2O)[C@H](OCCc2ccc(O)c(O)c2)O[C@@H]1CO` [FUCATOSIDE B], in data set [1], the viability at 72 h, 1 ug/ml amounted to 97.5%. Besides, in the data set on J774.A1 [2], the inhibition at 1 µg/mL was 13.7%. For the same compound, the inhibition at 10 µg/mL with J774.A1 [3] was 16.4%. In addition, in data set [4], the viability at 72 h, 10 ug/ml was determined as 96.1%. Also, the inhibition at 100 µg/mL in the data set on J774.A1 [5] is 81.4%. Further, the viability at 72 h, 100 ug/ml in data set [6] stood at 94.4%.

Consider `O=C(/C=C/c1ccc(O)c(O)c1)O[C@H]1[C@H](O[C@@H]2OC[C@@](O)(CO)[C@H]2O)[C@@H](O[C@@H]2OC[C@@](O)(CO)[C@H]2O)[C@H](OCCc2ccc(O)c(O)c2)O[C@@H]1CO` [FUCATOSIDE C], for which the viability at 72 h, 1 ug/ml in data set [1] is 96.4%. Further, the inhibition at 1 µg/mL in the data set on J774.A1 [2] worked out at 4.4%. Also, the inhibition at 10 µg/mL in the data set with J774.A1 [3] is 31.8%. The viability at 72 h, 10 ug/ml in data set [4] is 96.8%. Also, the inhibition at 100 µg/mL with J774.A1 [5] was found to be 93.7%. Besides, in data set [6], the viability at 72 h, 100 ug/ml is 94.3%.

Take `COC(=O)[C@@H](N)CCCNC(=N)N[N+](=O)[O-]` [L-NAME]: the inhibition at 1 µM in the data set on J774.A1 [7] came out at 46.6%.

For `Sc1ncnc2nc[nH]c12` [MERCAPTOPURINE ANHYDROUS], the viability at 72 h, 1 ug/ml in data set [1] was determined as 44.1%. Also, in data set [4], the viability at 72 h, 10 ug/ml was 38%. Also, in data set [6], the viability at 72 h, 100 ug/ml was 31.8%.

In the case of `C[C@@H]1O[C@@H](O[C@H]2[C@H](OCCc3ccc(O)c(O)c3)O[C@H](CO)[C@@H](OC(=O)/C=C/c3ccc(O)c(O)c3)[C@@H]2O)[C@H](O)[C@H](O)[C@H]1O` [PARVIFLOROSIDE A], the viability at 72 h, 1 ug/ml in data set [1] was determined as 96.7%. The inhibition at 1 µg/mL in the data set with J774.A1 [2] worked out at 3.8%. Moreover, in the data set with J774.A1 [3], the inhibition at 10 µg/mL came to 9%. For the same compound, in data set [4], the viability at 72 h, 10 ug/ml came out at 95.9%. The inhibition at 100 µg/mL in the data set on J774.A1 [5] was 88.5%. The viability at 72 h, 100 ug/ml in data set [6] is 96.9%.
